# Laboratory results from ChEMBL document CHEMBL3877264, “Quinolidene-rhodanine conjugates: Facile synthesis and biological evaluation” (Eur J Med Chem, 2017).
# What was measured:
# [1] = Cytotoxicity against human HeLa cells measured after 48 hrs by MTT assay; format: toxicity, cell-based
# [2] = Cytotoxicity against human THP1 cells measured after 48 hrs by MTT assay; format: toxicity, cell-based, THP-1
# In short: (§1)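 MTT assay with 48 h compound exposure. THP-1 macrophages made by 24 h PMA treatment. Each concentration tested in triplicate in one experiment. % cytotoxicity = (control−test)/(control−blank)×100, with control = cells + DMSO and blank = medium without cells. IC50 from % survival versus concentration plots.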
# [3] = Cytotoxicity against […]-differentiated human THP1 cells measured after 48 hrs by MTT assay; format: toxicity, cell-based, THP-1; in short: as §1
# [4] = Cytotoxicity against human A549 cells measured after 48 hrs by MTT assay; format: toxicity, cell-based
# [5] = Cytotoxicity against human PANC1 cells measured after 48 hrs by MTT assay; format: toxicity, cell-based, PANC-1
# [6] = Cytotoxicity against primary HUVEC measured after 48 hrs by MTT assay; format: toxicity, cell-based; conditions: human
# [7] = Selectivity index, ratio of GI50 for human A549 cells to MIC for Mycobacterium tuberculosis H37Ra ATCC 25177 at dormant stage; format: toxicity, cell-based; conditions: read-out: Selectivity Index
# In short: (§2)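 SI is the cell-line GI50 divided by the dormant-stage mycobacterial MIC. […] THP-1 macrophages were PMA-differentiated for 24 h.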
# [8] = tested on: Mycobacterium tuberculosis; assay: Growth inhibition of Mycobacterium tuberculosis H37Ra ATCC 25177 at active stage measured after 8 days by XTT dye based two fold dilution method; format: functional; conditions: H37Ra ATCC 25177, 192 h
# In short: (§3)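 MTB H37Ra was grown in Dubos medium, then exposed in Mycobacterium pheli minimal medium (pH 6.6) to compounds dissolved in DMSO. The assay ended on day 8 (active) or day 12 (dormant). Viable cells were measured by XTT reduction menadione assay at 470 nm, blank-corrected, relative to vehicle control. Triplicates were expressed as mean ± SD. MIC came from dose-response curves.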
# [9] = Selectivity index, ratio of GI50 for […]-differentiated human THP1 cells to MIC for Mycobacterium tuberculosis H37Ra ATCC 25177 at dormant stage; format: toxicity, cell-based, THP-1; conditions: read-out: Selectivity Index; in short: as §2
# [10] = Selectivity index, ratio of GI50 for human THP1 cells to MIC for Mycobacterium tuberculosis H37Ra ATCC 25177 at dormant stage; format: toxicity, cell-based, THP-1; conditions: read-out: Selectivity Index; in short: as §2
# [11] = Selectivity index, ratio of GI50 for human HeLa cells to MIC for Mycobacterium tuberculosis H37Ra ATCC 25177 at dormant stage; format: toxicity, cell-based; conditions: read-out: Selectivity Index; in short: as §2
# [12] = Selectivity index, ratio of GI50 for HUVEC to MIC for Mycobacterium bovis BCG ATCC 35743 at dormant stage; conditions: pooled result: one value given for 6 cell lines, strains, targets or settings; in short: as §2
# [13] = tested on: Mycobacterium tuberculosis; assay: Growth inhibition of Mycobacterium bovis BCG ATCC 35743 at active stage measured after 8 days by nitrate reductase dye based two fold dilution method; format: functional; conditions: BCG str. ATCC 35743, 192 h
# In short: (§4)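 M. bovis BCG was grown in Dubos medium and assayed in Mycobacterium pheli minimal medium (pH 6.6), with compounds from DMSO stocks. Incubation lasted 8 days for active and 12 days for dormant cultures. Viability was read by nitrate reductase at 540 nm against cell-free blanks, with vehicle set as 100% growth. Primary screen was at 30, 10 and 3 µg/ml, in triplicate, mean ± SD. MIC was taken from dose-response curves.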
# [14] = Selectivity index, ratio of GI50 for human PANC1 cells to MIC for Mycobacterium tuberculosis H37Ra ATCC 25177 at dormant stage; format: toxicity, cell-based, PANC-1; conditions: read-out: Selectivity Index; in short: as §2
# [15] = Selectivity index, ratio of GI50 for HUVEC to MIC for Mycobacterium tuberculosis H37Ra ATCC 25177 at dormant stage
# [16] = tested on: Mycobacterium tuberculosis; assay: Growth inhibition of Mycobacterium tuberculosis H37Ra ATCC 25177 at dormant stage measured after 12 days by XTT dye based two fold dilution method; format: functional; conditions: H37Ra ATCC 25177, 288 h; in short: as §3
# [17] = tested on: Mycobacterium tuberculosis; assay: Growth inhibition of Mycobacterium bovis BCG ATCC 35743 at dormant stage measured after 12 days by nitrate reductase dye based two fold dilution method; format: functional; conditions: BCG str. ATCC 35743, 288 h; in short: as §4
# Escherichia coli [18] = assay: Growth inhibition of Escherichia coli NCIM 2688 at 10 ug/ml measured after 8 hrs relative to control; format: functional; conditions: NCIM 2688, 8 h, read-out: GI
# In short: (§5)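 Bacteria grown in LB at 37 °C and 180 rpm to OD 1. Compounds added to wells, then 0.1% inoculum of 1 OD culture (620 nm). Growth read as OD at 620 nm after 8 h for gram-negative and after 12 h for gram-positive strains.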
# [19] = Antifungal activity against Fusarium oxysporum NCIM 1332 by standard agar method; format: functional
# In short: (§6)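 MICs determined by standard agar method; DMSO as solvent control.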
# Aspergillus flavus = assay: Antifungal activity against Aspergillus flavus NCIM 539 by standard agar method; format: functional; in short: as §6
# Staphylococcus aureus [20] = assay: Antibacterial activity against of Staphylococcus aureus NCIM 2010 measured after 12 hrs; format: functional; conditions: NCIM 2010, 12 h; in short: as §5
# Bacillus subtilis [21] = assay: Growth inhibition of Bacillus subtilis NCIM 2079 at 10 ug/ml measured after 12 hrs relative to control; format: functional; conditions: NCIM 2079, 12 h, read-out: GI; in short: as §5
# [22] = Antifungal activity against Cryptococcus neoformans NCIM 576 by standard agar method; format: functional; in short: as §6
# Pseudomonas fluorescens [23] = assay: Antibacterial activity against Pseudomonas fluorescens NCIM 2036 measured after 8 hrs; format: functional; conditions: NCIM 2036, 8 h; in short: as §5
# Bacillus subtilis [24] = assay: Growth inhibition of Bacillus subtilis NCIM 2079 at 3 ug/ml measured after 12 hrs relative to control; format: functional; conditions: NCIM 2079, 12 h, read-out: GI; in short: as §5
# [25] = tested on: Mycobacterium tuberculosis; assay: Growth inhibition of Mycobacterium bovis BCG ATCC 35743 at dormant stage at 30 ug/ml measured after 12 days by nitrate reductase dye based two fold dilution method relative to control; format: functional; conditions: BCG str. ATCC 35743, 288 h, read-out: GI; in short: as §4
# [26] = tested on: Mycobacterium tuberculosis; assay: Growth inhibition of Mycobacterium bovis BCG ATCC 35743 at dormant stage at 3 ug/ml measured after 12 days by nitrate reductase dye based two fold dilution method relative to control; format: functional; conditions: BCG str. ATCC 35743, 288 h, read-out: GI; in short: as §4
# Staphylococcus aureus [27] = assay: Growth inhibition of Staphylococcus aureus NCIM 2010 at 30 ug/ml measured after 12 hrs relative to control; format: functional; conditions: NCIM 2010, 12 h, read-out: GI; in short: as §5
# Escherichia coli [28] = assay: Growth inhibition of Escherichia coli NCIM 2688 at 3 ug/ml measured after 8 hrs relative to control; format: functional; conditions: NCIM 2688, 8 h, read-out: GI; in short: as §5
# Escherichia coli [29] = assay: Antibacterial activity against Escherichia coli NCIM 2688 measured after 8 hrs; format: functional; conditions: NCIM 2688, 8 h; in short: as §5
# Pseudomonas fluorescens [30] = assay: Growth inhibition of Pseudomonas fluorescens NCIM 2036 at 10 ug/ml measured after 8 hrs relative to control; format: functional; conditions: NCIM 2036, 8 h, read-out: GI; in short: as §5
# [31] = tested on: Mycobacterium tuberculosis; assay: Growth inhibition of Mycobacterium bovis BCG ATCC 35743 at dormant stage at 10 ug/ml measured after 12 days by nitrate reductase dye based two fold dilution method relative to control; format: functional; conditions: BCG str. ATCC 35743, 288 h, read-out: GI; in short: as §4
# Pseudomonas fluorescens [32] = assay: Growth inhibition of Pseudomonas fluorescens NCIM 2036 at 30 ug/ml measured after 8 hrs relative to control; format: functional; conditions: NCIM 2036, 8 h, read-out: GI; in short: as §5
# Staphylococcus aureus [33] = assay: Growth inhibition of Staphylococcus aureus NCIM 2010 at 3 ug/ml measured after 12 hrs relative to control; format: functional; conditions: NCIM 2010, 12 h, read-out: GI; in short: as §5
# Aspergillus niger = assay: Antifungal activity against Aspergillus niger NCIM 1196 by standard agar method; format: functional; in short: as §6
# Bacillus subtilis [34] = assay: Growth inhibition of Bacillus subtilis NCIM 2079 at 30 ug/ml measured after 12 hrs relative to control; format: functional; conditions: NCIM 2079, 12 h, read-out: GI; in short: as §5
# Escherichia coli [35] = assay: Growth inhibition of Escherichia coli NCIM 2688 at 30 ug/ml measured after 8 hrs relative to control; format: functional; conditions: NCIM 2688, 8 h, read-out: GI; in short: as §5
# Candida albicans = assay: Antifungal activity against Candida albicans NCIM 3471 by standard agar method; format: functional; in short: as §6
# Pseudomonas fluorescens [36] = assay: Growth inhibition of Pseudomonas fluorescens NCIM 2036 at 3 ug/ml measured after 8 hrs relative to control; format: functional; conditions: NCIM 2036, 8 h, read-out: GI; in short: as §5
# Bacillus subtilis [37] = assay: Antibacterial activity against Bacillus subtilis NCIM 2079 measured after 12 hrs; format: functional; conditions: NCIM 2079, 12 h; in short: as §5
# Staphylococcus aureus [38] = assay: Growth inhibition of Staphylococcus aureus NCIM 2010 at 10 ug/ml measured after 12 hrs relative to control; format: functional; conditions: NCIM 2010, 12 h, read-out: GI; in short: as §5
smiles,measurement,setting,value
CC(=O)O[C@H]1C(=O)[C@@]2(C)[C@H]([C@H](OC(=O)c3ccccc3)[C@]3(O)C[C@H](OC(=O)[C@H](O)[C@@H](NC(=O)c4ccccc4)c4ccccc4)C(C)=C1C3(C)C)[C@]1(OC(C)=O)CO[C@@H]1C[C@@H]2O [PACLITAXEL],GI50 at 48 h,[1],0.08 µg/mL
same,GI50 at 48 h,[2],5.7 µg/mL
same,GI50 at 48 h,[3],> 100 µg/mL
same,GI50 at 48 h,[4],0.04 µg/mL
same,GI50 at 48 h,[5],5.8 µg/mL
same,GI50 at 48 h,[6],> 10 µg/mL
CO[C@H]1/C=C/O[C@@]2(C)Oc3c(C)c(O)c4c(O)c(c(/C=N/N5CCN(C)CC5)c(O)c4c3C2=O)NC(=O)/C(C)=C\C=C\[C@H](C)[C@H](O)[C@@H](C)[C@@H](O)[C@@H](C)[C@H](OC(C)=O)[C@@H]1C [RIFAMPIN],selectivity ratio,[7],2500
same,IC50,[8],0.0021 µg/mL
same,IC90,[8],0.028 µg/mL
same,selectivity ratio,[9],2500
same,selectivity ratio,[10],2500
same,selectivity ratio,[11],2500
same,Selectivity Index,[12],2500
same,IC90,[13],0.0151 µg/mL
same,selectivity ratio,[14],2500
same,Selectivity Index,[15],2500
same,IC50,[16],0.0019 µg/mL
same,IC90,[16],0.02 µg/mL
same,IC50,[17],0.0043 µg/mL
same,IC90,[17],0.0173 µg/mL
Cc1ccc2cc(/C=C3\SC(=S)N(CC(=O)O)C3=O)c(Cl)nc2c1,IC50,[8],> 30 µg/mL
same,IC90,[8],> 30 µg/mL
same,inhibition of growth at 10 µg/mL,Escherichia coli [18],2.04%
same,MIC,[19],125 µg/mL
same,MIC,Aspergillus flavus,100 µg/mL
same,MIC,Staphylococcus aureus [20],> 30 µg/mL
same,inhibition of growth at 10 µg/mL,Bacillus subtilis [21],-1.27%
same,MIC,[22],150 µg/mL
same,MIC,Pseudomonas fluorescens [23],> 30 µg/mL
same,IC50,[13],> 30 µg/mL
same,IC90,[13],> 30 µg/mL
same,inhibition of growth at 3 µg/mL,Bacillus subtilis [24],2.07%
same,inhibition of growth at 30 µg/mL,[25],11.4%
same,inhibition of growth at 3 µg/mL,[26],22.7%
same,inhibition of growth at 30 µg/mL,Staphylococcus aureus [27],-16%
same,inhibition of growth at 3 µg/mL,Escherichia coli [28],1.9%
same,MIC,Escherichia coli [29],> 30 µg/mL
same,inhibition of growth at 10 µg/mL,Pseudomonas fluorescens [30],-10.7%
same,inhibition of growth at 10 µg/mL,[31],22.4%
same,inhibition of growth at 30 µg/mL,Pseudomonas fluorescens [32],-8.32%
same,inhibition of growth at 3 µg/mL,Staphylococcus aureus [33],-13.1%
same,IC50,[16],> 30 µg/mL
same,IC90,[16],> 30 µg/mL
same,MIC,Aspergillus niger,75 µg/mL
same,inhibition of growth at 30 µg/mL,Bacillus subtilis [34],2.96%
same,inhibition of growth at 30 µg/mL,Escherichia coli [35],-12.5%
same,MIC,Candida albicans,125 µg/mL
same,inhibition of growth at 3 µg/mL,Pseudomonas fluorescens [36],-11.5%
same,IC50,[17],> 30 µg/mL
same,IC90,[17],> 30 µg/mL
same,MIC,Bacillus subtilis [37],> 30 µg/mL
same,inhibition of growth at 10 µg/mL,Staphylococcus aureus [38],-23.6%
